Laboratory results reported in ChEMBL document CHEMBL1135836, “Cyclodextrin-derived host molecules as reversal agents for the neuromuscular blocker rocuronium bromide: synthesis and structure-activity relationships” (J Med Chem, 2002).

Experiments:
Type in all cases: functional
[1] = tested on: Cavia porcellus; test: In vivo reversal activity versus ~90% block by rocuronium in guinea pig, expressed as % of maximum reversal at 0.5 umol/kg conc.
Method in brief: (§1)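 Male Dunkin-Hartley guinea pigs (600-900 g), anaesthetized ip with pentobarbitone 10 mg/kg plus urethane 1000 mg/kg, tracheotomized and ventilated. Continuous iv rocuronium infusion (~10 nmol kg-1 min-1) was raised to a steady 85-90% block. Increasing iv doses of agent were given cumulatively. ED50 = 50% recovery versus preblock twitch, by regression. Mean ± SEM of at least two experiments, or one.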

[2] = tested on: Cavia porcellus; test: In vivo reversal activity versus ~90% block by rocuronium in guinea pig; method in brief: as §1
[3] = organism: Mus musculus; test: In vitro reversal activity versus ~90% block by rocuronium in isolated mouse hemidiaphragm, expressed as % of maximum reversal at 3.6 uM conc.
[4] = organism: Mus musculus; test: In vitro reversal activity versus ~90% block by rocuronium in isolated mouse hemidiaphragm, expressed as effective conc.
[5] = organism: Mus musculus; test: In vitro reversal activity versus ~90% block by rocuronium in isolated mouse hemidiaphragm, expressed as % of maximum reversal at 18 uM conc.
[6] = tested on: Cavia porcellus; test: In vivo reversal activity versus ~90% block by rocuronium in guinea pig, expressed as % of maximum reversal at 16 umol/kg conc.
Method in brief: (§2)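 Male Dunkin-Hartley guinea pigs (600-900 g) anaesthetized ip with pentobarbitone 10 mg/kg plus urethane 1000 mg/kg, tracheotomized and artificially ventilated. Continuous iv rocuronium bromide infusion (~10 nmol kg-1 min-1) raised until steady-state twitch block of 85-90%. Increasing single iv doses of reversal agent given by a separate catheter. Max reversal is peak twitch recovery versus preblock height at highest dose tested; means ± SEM, n ≥ 2 or single experiment.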

[7] = organism: Mus musculus; test: In vitro reversal activity versus ~90% block by rocuronium in isolated mouse hemidiaphragm, expressed as % of maximum reversal at 5.4 uM conc.
[8] = tested on: Cavia porcellus; test: In vivo reversal activity versus ~90% block by rocuronium in guinea pig, expressed as % of maximum reversal at 15 umol/kg conc.; method in brief: as §2
[9] = tested on: Cavia porcellus; test: In vivo reversal activity versus ~90% block by rocuronium in guinea pig, expressed as % of maximum reversal at 0.3 umol/kg conc.; method in brief: as §1

| EC50 [4] | SMILES | Max reversal [1] | ED50 [2] | Max reversal [3] | Max reversal [5] | Max reversal [6] | Max reversal [7] | Max reversal [8] | Max reversal [9] |
| --- | --- | --- | --- | --- | --- | --- | --- | --- | --- |
| 3.6 µM | O=S(=O)([O-])CCSCC1O[C@@H]2O[C@@H]3C(CSCCS(=O)(=O)[O-])O[C@H](O[C@@H]4C(CSCCS(=O)(=O)[O-])O[C@H](O[C@@H]5C(CSCCS(=O)(=O)[O-])O[C@H](O[C@@H]6C(CSCCS(=O)(=O)[O-])O[C@H](O[C@@H]7C(CSCCS(=O)(=O)[O-])O[C@H](O[C@@H]8C(CSCCS(=O)(=O)[O-])O[C@H](O[C@@H]9C(CSCCS(=O)(=O)[O-])O[C@H](O[C@H]1C(O)C2O)C(O)C9O)C(O)C8O)C(O)C7O)C(O)C6O)C(O)C5O)C(O)C4O)C(O)C3O.[Na+].[Na+].[Na+].[Na+].[Na+].[Na+].[Na+].[Na+] (stereo partly specified) | 92.8% | 0.05 µmol/kg | 95.6% |  |  |  |  |  |
| 60.8 µM | O=C([O-])CSCC1O[C@@H]2O[C@@H]3C(CO)O[C@H](O[C@@H]4C(CO)O[C@H](O[C@@H]5C(CO)O[C@H](O[C@@H]6C(CO)O[C@H](O[C@@H]7C(CO)O[C@H](O[C@@H]8C(CO)O[C@H](O[C@@H]9C(CO)O[C@H](O[C@H]1C(O)C2O)C(O)C9O)C(O)C8O)C(O)C7O)C(O)C6O)C(O)C5O)C(O)C4O)C(O)C3O.[Na+] (stereo partly specified) |  | 5.79 µmol/kg |  | 28.9% | 96.5% |  |  |  |
| 1.2 µM | O=C([O-])CSCC1O[C@@H]2O[C@@H]3C(CSCC(=O)[O-])O[C@H](O[C@@H]4C(CSCC(=O)[O-])O[C@H](O[C@@H]5C(CSCC(=O)[O-])O[C@H](O[C@@H]6C(CSCC(=O)[O-])O[C@H](O[C@@H]7C(CSCC(=O)[O-])O[C@H](O[C@@H]8C(CSCC(=O)[O-])O[C@H](O[C@@H]9C(CSCC(=O)[O-])O[C@H](O[C@H]1C(O)C2O)C(O)C9O)C(O)C8O)C(O)C7O)C(O)C6O)C(O)C5O)C(O)C4O)C(O)C3O.[Na+].[Na+].[Na+].[Na+].[Na+].[Na+].[Na+].[Na+] (stereo partly specified) | 103.3% | 0.1 µmol/kg | 93.8% |  |  |  |  |  |
| > 18 µM | O=C([O-])Cc1cccc(SCC2O[C@@H]3O[C@@H]4C(CO)O[C@H](O[C@@H]5C(CO)O[C@H](O[C@@H]6C(CO)O[C@H](O[C@@H]7C(CO)O[C@H](O[C@@H]8C(CO)O[C@H](O[C@@H]9C(CO)O[C@H](O[C@@H]%10C(CO)O[C@H](O[C@H]2C(O)C3O)C(O)C%10O)C(O)C9O)C(O)C8O)C(O)C7O)C(O)C6O)C(O)C5O)C(O)C4O)c1.[Na+] (stereo partly specified) |  | 1.67 µmol/kg |  | 30.4% | 92.8% |  |  |  |
| 14.8 µM | O=C([O-])CCc1cccc(SCC2O[C@@H]3O[C@@H]4C(CSc5cccc(CCC(=O)[O-])c5)O[C@H](O[C@@H]5C(CSc6cccc(CCC(=O)[O-])c6)O[C@H](O[C@@H]6C(CSc7cccc(CCC(=O)[O-])c7)O[C@H](O[C@@H]7C(CSc8cccc(CCC(=O)[O-])c8)O[C@H](O[C@@H]8C(CSc9cccc(CCC(=O)[O-])c9)O[C@H](O[C@@H]9C(CSc%10cccc(CCC(=O)[O-])c%10)O[C@H](O[C@@H]%10C(CSc%11cccc(CCC(=O)[O-])c%11)O[C@H](O[C@H]2C(O)C3O)C(O)C%10O)C(O)C9O)C(O)C8O)C(O)C7O)C(O)C6O)C(O)C5O)C(O)C4O)c1.[Na+].[Na+].[Na+].[Na+].[Na+].[Na+].[Na+].[Na+] (stereo partly specified) |  | 22.8 µmol/kg |  | 65.2% | 35.3% |  |  |  |
| 0.1 µM | O=C([O-])c1ccccc1C(=O)NCCSCC1O[C@@H]2O[C@@H]3C(CSCCNC(=O)c4ccccc4C(=O)[O-])O[C@H](O[C@@H]4C(CSCCNC(=O)c5ccccc5C(=O)[O-])O[C@H](O[C@@H]5C(CSCCNC(=O)c6ccccc6C(=O)[O-])O[C@H](O[C@@H]6C(CSCCNC(=O)c7ccccc7C(=O)[O-])O[C@H](O[C@@H]7C(CSCCNC(=O)c8ccccc8C(=O)[O-])O[C@H](O[C@@H]8C(CSCCNC(=O)c9ccccc9C(=O)[O-])O[C@H](O[C@@H]9C(CSCCNC(=O)c%10ccccc%10C(=O)[O-])O[C@H](O[C@H]1C(O)C2O)C(O)C9O)C(O)C8O)C(O)C7O)C(O)C6O)C(O)C5O)C(O)C4O)C(O)C3O.[Na+].[Na+].[Na+].[Na+].[Na+].[Na+].[Na+].[Na+] (stereo partly specified) | 94.5% | 0.09 µmol/kg |  |  |  | 88.3% |  |  |
| > 18 µM | O=C([O-])c1cccc(SCC2O[C@@H]3O[C@@H]4C(CO)O[C@H](O[C@@H]5C(CO)O[C@H](O[C@@H]6C(CO)O[C@H](O[C@@H]7C(CO)O[C@H](O[C@@H]8C(CO)O[C@H](O[C@@H]9C(CO)O[C@H](O[C@@H]%10C(CO)O[C@H](O[C@H]2C(O)C3O)C(O)C%10O)C(O)C9O)C(O)C8O)C(O)C7O)C(O)C6O)C(O)C5O)C(O)C4O)c1.[Na+] (stereo partly specified) |  | 2.41 µmol/kg |  | 36.1% | 102.7% |  |  |  |
| > 18 µM | O=C([O-])CCc1cccc(SCC2O[C@@H]3O[C@@H]4C(CO)O[C@H](O[C@@H]5C(CO)O[C@H](O[C@@H]6C(CO)O[C@H](O[C@@H]7C(CO)O[C@H](O[C@@H]8C(CO)O[C@H](O[C@@H]9C(CO)O[C@H](O[C@@H]%10C(CO)O[C@H](O[C@H]2C(O)C3O)C(O)C%10O)C(O)C9O)C(O)C8O)C(O)C7O)C(O)C6O)C(O)C5O)C(O)C4O)c1.[Na+] (stereo partly specified) |  | 12.6 µmol/kg |  | 3.9% |  |  | 55.8% |  |
| 1.8 µM | O=C([O-])CCCCSCC1O[C@@H]2O[C@@H]3C(CSCCCCC(=O)[O-])O[C@H](O[C@@H]4C(CSCCCCC(=O)[O-])O[C@H](O[C@@H]5C(CSCCCCC(=O)[O-])O[C@H](O[C@@H]6C(CSCCCCC(=O)[O-])O[C@H](O[C@@H]7C(CSCCCCC(=O)[O-])O[C@H](O[C@@H]8C(CSCCCCC(=O)[O-])O[C@H](O[C@@H]9C(CSCCCCC(=O)[O-])O[C@H](O[C@H]1C(O)C2O)C(O)C9O)C(O)C8O)C(O)C7O)C(O)C6O)C(O)C5O)C(O)C4O)C(O)C3O.[Na+].[Na+].[Na+].[Na+].[Na+].[Na+].[Na+].[Na+] (stereo partly specified) |  | 0.07 µmol/kg |  |  |  | 98.9% |  | 99% |
| 1.4 µM | O=C([O-])CCCSCC1O[C@@H]2O[C@@H]3C(CSCCCC(=O)[O-])O[C@H](O[C@@H]4C(CSCCCC(=O)[O-])O[C@H](O[C@@H]5C(CSCCCC(=O)[O-])O[C@H](O[C@@H]6C(CSCCCC(=O)[O-])O[C@H](O[C@@H]7C(CSCCCC(=O)[O-])O[C@H](O[C@@H]8C(CSCCCC(=O)[O-])O[C@H](O[C@@H]9C(CSCCCC(=O)[O-])O[C@H](O[C@H]1C(O)C2O)C(O)C9O)C(O)C8O)C(O)C7O)C(O)C6O)C(O)C5O)C(O)C4O)C(O)C3O.[Na+].[Na+].[Na+].[Na+].[Na+].[Na+].[Na+].[Na+] (stereo partly specified) |  | 0.06 µmol/kg | 98.5% |  |  |  |  | 93.4% |
| > 18 µM | O=C([O-])CCCSCC1O[C@@H]2O[C@@H]3C(CO)O[C@H](O[C@@H]4C(CO)O[C@H](O[C@@H]5C(CO)O[C@H](O[C@@H]6C(CO)O[C@H](O[C@@H]7C(CO)O[C@H](O[C@@H]8C(CO)O[C@H](O[C@@H]9C(CO)O[C@H](O[C@H]1C(O)C2O)C(O)C9O)C(O)C8O)C(O)C7O)C(O)C6O)C(O)C5O)C(O)C4O)C(O)C3O.[Na+] (stereo partly specified) |  |  |  | 14.4% |  |  |  |  |
| > 18 µM | O=C([O-])CCCSCC1O[C@@H]2O[C@@H]3C(CSCCCC(=O)[O-])O[C@H](O[C@@H]4C(CSCCCC(=O)[O-])O[C@H](O[C@@H]5C(CSCCCC(=O)[O-])O[C@H](O[C@@H]6C(CSCCCC(=O)[O-])O[C@H](O[C@@H]7C(CSCCCC(=O)[O-])O[C@H](O[C@H]1C(O)C2O)C(O)C7O)C(O)C6O)C(O)C5O)C(O)C4O)C(O)C3O.[Na+].[Na+].[Na+].[Na+].[Na+].[Na+] (stereo partly specified) |  | > 16 µmol/kg |  | 5.3% | 3.4% |  |  |  |
